This passage reports EDmin, Ki and IC50 results from ChEMBL document CHEMBL1136239, “Bicyclo[2.2.1]heptanes as novel triple re-uptake inhibitors for the treatment of depression” (Bioorg Med Chem Lett, 2003).

In experiment [1] the target is Sodium-dependent noradrenaline transporter (Mus musculus) (UniProt O55192). The experiment is described as follows: In vivo potentiation of compound towards norepinephrine transporter after po administration was determined in mouse using mouse apomorphine hypothermia. In kind it is functional, organism-based. Summed up:
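Apomorphine (APO) test after oral administration. The result is expressed as the minimum effective dose (EDmin), mg/kg po.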

Experiment [2] concerns the target T1, Sodium-dependent dopamine transporter (Homo sapiens, UniProt Q01959). Briefly: Displacement of [3H]WIN-35428 from Dopamine transporter. Summed up: (§1)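 Radioligand binding: inhibitory binding constants measured against a known radiolabelled re-uptake inhibitor. Ligands were [3H]citalopram for SERT, [3H]WIN35,428 for DAT and [3H]nisoxetine for NET. Values are means of three experiments; minimum significant ratio < 3.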

The target in experiment [3] is T1, Sodium-dependent dopamine transporter. Briefly: In vitro inhibition of DA re-uptake into synaptosome. In kind it is functional, tissue-based, Brain.
In experiment [4] the target is T2, Sodium-dependent serotonin transporter (Homo sapiens, UniProt P31645). Briefly: In vitro ability of compound to inhibit 5-HT re-uptake of radiolabeled [3H]-tritium transmitter into synaptosome. The format is tissue-based, Brain.
T2 sequence (P31645 whole entry): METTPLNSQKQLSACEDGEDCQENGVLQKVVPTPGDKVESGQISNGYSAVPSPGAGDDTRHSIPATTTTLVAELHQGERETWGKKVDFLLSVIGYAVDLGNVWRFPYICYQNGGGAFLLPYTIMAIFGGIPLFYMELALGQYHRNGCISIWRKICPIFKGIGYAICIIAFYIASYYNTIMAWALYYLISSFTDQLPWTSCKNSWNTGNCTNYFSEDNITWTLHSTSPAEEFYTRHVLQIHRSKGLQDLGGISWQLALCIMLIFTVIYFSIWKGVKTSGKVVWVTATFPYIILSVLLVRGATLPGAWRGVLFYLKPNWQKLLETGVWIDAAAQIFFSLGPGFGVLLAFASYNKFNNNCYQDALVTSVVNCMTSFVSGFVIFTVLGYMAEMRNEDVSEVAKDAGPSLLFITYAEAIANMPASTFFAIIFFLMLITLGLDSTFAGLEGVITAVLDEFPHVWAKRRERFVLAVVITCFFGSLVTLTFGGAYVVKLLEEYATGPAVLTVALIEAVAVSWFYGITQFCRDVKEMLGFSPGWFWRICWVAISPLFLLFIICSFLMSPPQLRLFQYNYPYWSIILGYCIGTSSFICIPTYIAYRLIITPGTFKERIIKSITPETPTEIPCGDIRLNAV
Experiment [5] concerns the target Sodium-dependent dopamine transporter (Mus musculus) (UniProt Q61327). Briefly: In vivo potentiation of compound towards Dopamine transporter after po administration was determined in mouse using mouse locomotor activity […]. In kind it is functional, organism-based. Summed up: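 Given by mouth and assessed in the MLA (locomotor activity) test. Reported as the minimum effective dose (EDmin), mg/kg po.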

The target of experiment [6] is T2, Sodium-dependent serotonin transporter. Briefly: Displacement of [3H]-citalopram from Serotonin transporter. Summed up: as §1
Experiment [7] concerns the target Sodium-dependent serotonin transporter (Mus musculus) (UniProt Q60857). The experiment is described as follows: In vivo potentiation of compound towards Serotonin transporter after po administration. In kind it is functional, organism-based. Summed up: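 Oral dosing, read-out from the 5-HTP test. The value is the minimum effective dose (EDmin) in mg/kg po.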

In experiment [8] the target is T3, Sodium-dependent noradrenaline transporter (Homo sapiens, UniProt P23975). The experiment is described as follows: In vitro inhibition of [3H]NE re-uptake into synaptosome. In kind it is functional, tissue-based, Brain.
T3 sequence (P23975 whole entry): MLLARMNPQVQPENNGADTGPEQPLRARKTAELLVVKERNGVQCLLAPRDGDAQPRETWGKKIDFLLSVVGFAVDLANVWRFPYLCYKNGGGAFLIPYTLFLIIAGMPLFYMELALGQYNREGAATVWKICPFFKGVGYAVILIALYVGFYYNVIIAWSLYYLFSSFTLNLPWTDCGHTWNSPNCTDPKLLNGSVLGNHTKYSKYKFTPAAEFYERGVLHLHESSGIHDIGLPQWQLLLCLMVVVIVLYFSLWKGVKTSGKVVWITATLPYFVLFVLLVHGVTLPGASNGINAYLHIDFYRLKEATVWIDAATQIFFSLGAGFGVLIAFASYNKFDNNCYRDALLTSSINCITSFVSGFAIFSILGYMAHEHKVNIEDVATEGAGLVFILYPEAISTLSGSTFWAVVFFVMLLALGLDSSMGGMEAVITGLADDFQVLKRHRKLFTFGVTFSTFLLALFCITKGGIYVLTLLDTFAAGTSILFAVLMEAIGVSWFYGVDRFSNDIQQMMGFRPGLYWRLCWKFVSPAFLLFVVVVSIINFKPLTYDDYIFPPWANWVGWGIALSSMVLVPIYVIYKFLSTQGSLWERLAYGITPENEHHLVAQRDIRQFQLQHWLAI
Experiment [9] addresses T3, Sodium-dependent noradrenaline transporter. The experiment is described as follows: Compound was tested for its ability to displace […] from norepinephrine transporter.
Experiment [10] has the same target. The experiment is described as follows: Displacement of [3H]-Nisoxetine from norepinephrine transporter.

T1 sequence (Q01959 whole entry): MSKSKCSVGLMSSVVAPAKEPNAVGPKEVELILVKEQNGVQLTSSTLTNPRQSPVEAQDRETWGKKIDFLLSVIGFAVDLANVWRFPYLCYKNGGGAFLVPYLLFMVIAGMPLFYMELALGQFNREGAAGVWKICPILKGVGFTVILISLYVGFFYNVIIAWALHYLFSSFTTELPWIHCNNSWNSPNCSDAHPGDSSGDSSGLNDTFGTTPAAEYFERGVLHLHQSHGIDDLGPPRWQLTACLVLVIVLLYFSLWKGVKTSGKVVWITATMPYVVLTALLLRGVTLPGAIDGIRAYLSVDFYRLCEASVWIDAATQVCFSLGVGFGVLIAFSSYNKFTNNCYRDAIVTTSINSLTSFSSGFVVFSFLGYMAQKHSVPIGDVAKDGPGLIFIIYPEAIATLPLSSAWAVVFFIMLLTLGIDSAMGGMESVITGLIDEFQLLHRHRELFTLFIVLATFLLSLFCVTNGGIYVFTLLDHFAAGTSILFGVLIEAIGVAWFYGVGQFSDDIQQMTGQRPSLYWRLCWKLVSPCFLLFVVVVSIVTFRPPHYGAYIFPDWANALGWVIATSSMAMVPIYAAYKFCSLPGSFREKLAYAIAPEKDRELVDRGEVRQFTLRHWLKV
Sodium-dependent serotonin transporter (Mus musculus), sequence (Q60857 whole entry): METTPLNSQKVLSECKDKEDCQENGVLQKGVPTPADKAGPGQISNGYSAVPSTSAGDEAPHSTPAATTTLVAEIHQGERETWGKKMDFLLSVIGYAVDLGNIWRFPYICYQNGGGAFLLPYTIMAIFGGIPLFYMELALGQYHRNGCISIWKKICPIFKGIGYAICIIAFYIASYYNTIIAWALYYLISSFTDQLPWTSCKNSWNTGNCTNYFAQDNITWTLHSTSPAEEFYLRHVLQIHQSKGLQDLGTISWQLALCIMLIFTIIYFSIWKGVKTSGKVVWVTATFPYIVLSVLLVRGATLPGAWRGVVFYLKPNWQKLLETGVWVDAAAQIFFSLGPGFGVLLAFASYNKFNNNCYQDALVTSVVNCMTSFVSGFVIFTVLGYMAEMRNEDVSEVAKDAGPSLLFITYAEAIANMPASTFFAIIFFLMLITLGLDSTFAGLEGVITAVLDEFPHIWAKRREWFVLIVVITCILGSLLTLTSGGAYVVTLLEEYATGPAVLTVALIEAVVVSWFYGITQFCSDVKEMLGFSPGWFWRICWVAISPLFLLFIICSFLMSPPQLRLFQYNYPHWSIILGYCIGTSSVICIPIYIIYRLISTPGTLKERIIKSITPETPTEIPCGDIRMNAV
Sodium-dependent dopamine transporter (Mus musculus), sequence (Q61327 whole entry): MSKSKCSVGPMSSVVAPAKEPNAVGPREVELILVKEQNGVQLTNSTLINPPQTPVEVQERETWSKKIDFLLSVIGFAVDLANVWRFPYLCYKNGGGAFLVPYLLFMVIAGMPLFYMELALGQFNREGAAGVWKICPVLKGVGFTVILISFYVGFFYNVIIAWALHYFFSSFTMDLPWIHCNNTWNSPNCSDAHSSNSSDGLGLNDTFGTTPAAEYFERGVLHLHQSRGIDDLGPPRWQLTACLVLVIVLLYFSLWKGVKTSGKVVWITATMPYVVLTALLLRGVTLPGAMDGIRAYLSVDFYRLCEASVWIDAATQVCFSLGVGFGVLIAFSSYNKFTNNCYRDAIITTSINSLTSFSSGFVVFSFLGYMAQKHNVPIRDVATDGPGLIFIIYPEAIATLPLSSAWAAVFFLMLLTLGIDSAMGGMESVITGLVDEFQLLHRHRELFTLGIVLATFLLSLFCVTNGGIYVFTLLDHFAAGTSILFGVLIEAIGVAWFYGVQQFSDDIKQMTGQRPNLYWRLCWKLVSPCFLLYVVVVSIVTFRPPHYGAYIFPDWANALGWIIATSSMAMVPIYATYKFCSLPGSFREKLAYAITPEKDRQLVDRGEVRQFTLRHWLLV
Sodium-dependent noradrenaline transporter (Mus musculus), sequence (O55192 whole entry): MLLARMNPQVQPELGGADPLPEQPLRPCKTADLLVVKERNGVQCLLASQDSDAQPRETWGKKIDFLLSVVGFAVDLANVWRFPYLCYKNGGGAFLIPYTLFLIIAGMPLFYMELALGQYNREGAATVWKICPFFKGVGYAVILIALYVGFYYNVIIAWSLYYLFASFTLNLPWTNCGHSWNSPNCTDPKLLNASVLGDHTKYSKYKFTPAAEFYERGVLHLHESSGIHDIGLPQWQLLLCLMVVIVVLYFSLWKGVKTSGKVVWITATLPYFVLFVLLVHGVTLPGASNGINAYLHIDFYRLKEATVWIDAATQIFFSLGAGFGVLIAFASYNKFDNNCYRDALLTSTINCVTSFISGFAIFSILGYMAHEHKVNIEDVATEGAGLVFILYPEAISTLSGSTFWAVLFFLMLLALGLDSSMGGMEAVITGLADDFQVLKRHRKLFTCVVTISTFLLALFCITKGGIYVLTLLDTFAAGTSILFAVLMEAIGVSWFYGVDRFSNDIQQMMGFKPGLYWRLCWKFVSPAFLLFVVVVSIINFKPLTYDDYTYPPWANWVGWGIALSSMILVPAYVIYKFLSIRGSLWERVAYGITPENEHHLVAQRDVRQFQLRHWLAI

Take `CN(C)C[C@H]1C2CCC(C2)[C@@H]1c1ccc2ccccc2c1` (stereo partly specified): the EDmin in experiment [1] came out at 25 mg/kg; in experiment [5], 40 mg/kg; in experiment [7], 5 mg/kg. Moreover, the Ki – broadly, the dissociation constant of the complex between target and ligand, obtained from inhibition or displacement – was 25 nM in experiment [2] and 2.3 nM in experiment [6]. Moreover, the 50% inhibitory concentration (IC50) (usually the concentration that gives 50% inhibition) was 76 nM in experiment [3] and 9 nM in experiment [4].
`CN(C)C[C@@H]1C2CCC(CC2)[C@@H]1c1ccc(Cl)c(Cl)c1`: the inhibitory constant (Ki) in experiment [2] was 7.2 nM; in experiment [9], 44 nM; in experiment [6], 57 nM. For the same molecule, the results for the IC50 in [3], in experiment [8] and in experiment [4] were 28 nM, 22 nM and 270 nM, respectively.
For the molecule `CN(C)CC1C2CCC(C2)C1c1ccc2ccccc2c1` (stereo unspecified), the inhibitory constant (Ki) was 18 nM in [2] and 2.8 nM in experiment [6]. The 50% inhibitory concentration (IC50) in experiment [3] turned out to be 95 nM; in [4], 10 nM.
On to `CNC[C@H]1C2CCC(C2)[C@@H]1c1ccc2cc(F)ccc2c1` (stereo partly specified), for which the inhibition constant Ki in experiment [10] came to 316 nM; in [2], 72 nM; in [6], 4.4 nM.
Turning to `COc1ccc2cc([C@H]3C4CCC(C4)[C@@H]3CN(C)C)ccc2c1` (stereo partly specified), the inhibition constant Ki stood at 68 nM in experiment [10], 64 nM in experiment [2] and 25 nM in [6].
Consider `CN(C)C[C@H]1C2CCC(C2)[C@@H]1c1ccc2cc(O)ccc2c1` (stereo partly specified), for which the Ki in experiment [10] was determined as 50 nM; in experiment [2] it was 6 nM; in experiment [6], 47 nM.
For `CNC[C@H]1C2CCC(C2)[C@@H]1c1ccc2ccccc2c1` (stereo partly specified), the Ki in experiment [2] worked out at 41 nM; in [6], 3.6 nM. Also, the IC50 in experiment [3] turned out to be 86 nM; in experiment [4], 9 nM.
For `CN(C)C[C@H]1C2CCC(CC2)[C@@H]1c1cccc(Cl)c1`, the inhibition constant (Ki) was 64 nM in experiment [2] and 25 nM in [6]. For the same molecule, the IC50 in [3] came out at 165 nM; in [4] it was 303 nM.
On to `CN(C)CC1C2CCC(C2)C1c1cccc2ccccc12` (stereo unspecified), for which the inhibitory constant (Ki) in [2] is 430 nM; in [6], 52 nM. In addition, the IC50 in experiment [3] was found to be 1510 nM; in [4], 93 nM.
For the molecule `CN(C)C[C@@H]1C2CCC(C2)[C@H]1c1ccc2ccccc2c1` (stereo partly specified), the inhibition constant Ki came to 38 nM in [2] and 5.8 nM in [6]. The results for the 50% inhibitory concentration (IC50) in experiment [3] and in experiment [4] were 93 nM and 20 nM, respectively. In addition, the EDmin in experiment [7] is more than 20 mg/kg.
Take `CNCC1C2CCC(C2)C1c1ccc2ccccc2c1` (stereo unspecified): the EDmin in [1] was 20 mg/kg; in experiment [5] it was 25 mg/kg; in experiment [7], 20 mg/kg. The figures for the Ki in experiment [2] and in [6] were 25 nM and 4.9 nM, respectively. The IC50 was 87 nM in experiment [3] and 50 nM in experiment [4].
Turning to `CN(C)C[C@H]1C2CCC(C2)[C@@H]1c1ccc2cc(F)ccc2c1` (stereo partly specified), the values for the Ki in experiment [10], in experiment [2] and in experiment [6] were 385 nM, 50 nM and 2.6 nM, respectively.
Turning to `CNC[C@H]1C2CCC(C2)[C@@H]1c1ccc2cc(OC)ccc2c1` (stereo partly specified), the inhibition constant Ki in experiment [10] was found to be 120 nM; in [2], 60 nM; in experiment [6] it was 12 nM.
